Reference: ChEMBL document CHEMBL5376016, “Synthesis of novel rapanone derivatives via organocatalytic reductive C-alkylation: biological evaluation of antioxidant properties, in vivo zebrafish embryo toxicity, and docking studies” (RSC Med Chem, 2024)
In brackets after ≈: the same amount, converted by molar mass.

Tests used:
[1] = Acute toxicity in zebrafish embryo assessed as morphological changes at upto 160 uM measured after 48 hrs post fertilization relative to control; parameters: species or system Danio rerio; settings: in vivo
Method in brief: (§1)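 Wild-type Danio rerio embryos were exposed in milli-Q water with compound dissolved in DMSO (≤0.25 v/v final). Controls were milli-Q water and water with DMSO. Embryos were held at 26.8 ± 1 °C and scored by inverted microscope at 24–96 hpf, after exposure at 160 µM, for bent spine, yolk sac edema, pericardial edema, short tail and bent tail.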

[2] = Antioxidant activity assessed as DPPH radical scavenging activity after 30 mins by spectrophotometric analysis relative to control; type: functional; parameters: concentration or dose not given beside the values
Method in brief: (§2)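 Ascorbic acid was the reference standard. For DPPH, 0.2 mM DPPH in methanol was kept in the dark, mixed with compound at 5–160 µM (DMSO stock), and incubated 30 min in the dark at room temperature, then A517 was read. %RSA = (Ac−As)/Ac×100. Triplicate runs; IC50 taken from the plot of % scavenging versus concentration.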

[3] = Antioxidant activity assessed as ABTS radical scavenging activity after 6 mins by spectrophotometric analysis; type: functional
[4] = Acute toxicity in zebrafish embryo assessed as survival rate at 20 uM measured after 96 hrs post fertilization relative to control; parameters: species or system Danio rerio; settings: in vivo
Method in brief: (§3)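 Lethality endpoints were coagulation and absence of heartbeat, checked by inverted microscope. Survival was compared with untreated embryos across three independent experiments; mean ± SD, ANOVA.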

[5] = Antioxidant activity assessed as DPPH radical scavenging activity after 30 mins by spectrophotometric analysis; type: functional; method in brief: as §2
[6] = Acute toxicity in zebrafish embryo assessed as survival rate at 160 uM measured after 96 hrs post fertilization relative to control; parameters: species or system Danio rerio; settings: in vivo; method in brief: as §3
[7] = Acute toxicity in zebrafish embryo assessed as hatching rate at 20 to 160 uM measured after 48 hrs post fertilization relative to control; parameters: species or system Danio rerio; settings: in vivo, dose 20-160 µM
Method in brief: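 Controls were water and water with 0.5% DMSO. Incubation at 26.8 ± 1 °C, 20 embryos per well. Hatching scored over 0–96 hpf under an inverted microscope. Triplicate, three independent experiments; mean ± SD; ANOVA.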

[8] = Antioxidant activity assessed as ABTS radical scavenging activity after 6 mins by spectrophotometric analysis relative to control; type: functional; parameters: concentration or dose not given beside the values
[9] = Acute toxicity in zebrafish embryo assessed as survival rate at 96 hrs post fertilization relative to control; parameters: species or system Danio rerio; concentration or dose not given beside the values; settings: in vivo; method in brief: as §3
[10] = Acute toxicity in zebrafish embryo assessed as morphological changes by measuring short tail at upto 160 uM measured after 96 hrs post fertilization; parameters: species or system Danio rerio; settings: in vivo; method in brief: as §1
[11] = Acute toxicity in zebrafish embryo assessed as morphological changes by measuring yolk sac edema at upto 160 uM measured after 96 hrs post fertilization; parameters: species or system Danio rerio; settings: in vivo; method in brief: as §1
[12] = Antioxidant activity assessed as ABTS radical scavenging activity after 30 mins by […]
[13] = Antioxidant activity assessed as ABTS radical scavenging activity after 30 mins by spectrophotometric analysis; type: functional
[14] = Acute toxicity in zebrafish embryo assessed as morphological changes by measuring bent spine at upto 160 uM measured after 96 hrs post fertilization; parameters: species or system Danio rerio; settings: in vivo; method in brief: as §1
[15] = Acute toxicity in zebrafish embryo assessed as morphological changes by measuring pericardial edema at upto 160 uM measured after 96 hrs post fertilization; parameters: species or system Danio rerio; settings: in vivo; method in brief: as §1
[16] = Acute toxicity in zebrafish embryo assessed as morphological changes by measuring bent tail at upto 160 uM measured after 96 hrs post fertilization; parameters: species or system Danio rerio; settings: in vivo; method in brief: as §1
[17] = Antioxidant activity assessed as DPPH radical scavenging activity after 20 mins by […]; type: functional

SMILES: CCCCCCCCCCCC1=C(O)C(=O)C(Cc2ccccc2)=C(O)C1=O
- Activity [1]: Non-Toxic
- Activity [2]: 71.1%
- IC50 [3]: 2710 nM
- survival at 96 h, 20 µM [4]: 52%
- IC50 [5]: 3180 nM
- survival at 96 h, 160 µM [6]: 70%
- Activity [7]: 75.66%
- Activity [8]: 80.2%
- survival at 96 h ([9]; read-out: Activity): 70%

SMILES: CCCCCCCCCCCC1=C(O)C(=O)C(CC(C)C)=C(O)C1=O
- Activity [1]: Non-Toxic
- Activity [2]: 80%
- survival at 96 h, 20 µM [4]: 52%
- IC50 [5]: 2480 nM
- survival at 96 h, 160 µM [6]: 70%
- Activity [7]: 75.66%
- Activity [8]: 80.2%
- survival at 96 h ([9]; read-out: Activity): 70%

SMILES: CCCCCCCCCCCC1=C(O)C(=O)C(Cc2ccccc2C)=C(O)C1=O
- Activity [1]: Non-Toxic
- Activity [2]: 80%
- IC50 [3]: 2050 nM
- survival at 96 h, 20 µM [4]: 52%
- IC50 [5]: 2510 nM
- survival at 96 h, 160 µM [6]: 70%
- Activity [7]: 75.66%
- Activity [8]: 80.2%
- survival at 96 h ([9]; read-out: Activity): 70%

SMILES: CCCCCCCCCCCC1=C(O)C(=O)C(Cc2ccc(C(C)C)cc2)=C(O)C1=O
- Activity [1]: Non-Toxic
- Activity [2]: 86%
- IC50 [3]: 1910 nM
- survival at 96 h, 20 µM [4]: 52%
- IC50 [5]: 1900 nM
- survival at 96 h, 160 µM [6]: 70%
- Activity [7]: 75.66%
- Activity [8]: 87.2%
- survival at 96 h ([9]; read-out: Activity): 70%

SMILES: CCCCCCCCCCCC1=C(O)C(=O)C(Cc2c(OC)cc(OC)cc2OC)=C(O)C1=O
- Activity [1]: Non-Toxic
- Activity [2]: 71.1%
- IC50 [3]: 2600 nM
- survival at 96 h, 20 µM [4]: 52%
- IC50 [5]: 3070 nM
- survival at 96 h, 160 µM [6]: 70%
- Activity [7]: 75.66%
- Activity [8]: 80.2%
- survival at 96 h ([9]; read-out: Activity): 70%

SMILES: CCCCCCCCCCCC1=C(O)C(=O)C(Cc2ccc(O)cc2)=C(O)C1=O
- Activity [1]: Non-Toxic
- Activity [2]: 80%
- IC50 [3]: 2700 nM
- survival at 96 h, 20 µM [4]: 52%
- IC50 [5]: 2830 nM
- survival at 96 h, 160 µM [6]: 70%
- Activity [7]: 75.66%
- Activity [8]: 75.1%
- survival at 96 h ([9]; read-out: Activity): 70%

SMILES: CCCCCCCCCCCC1=C(O)C(=O)C=C(O)C1=O [EMBELIN]
- Activity [10]: Toxic
- Activity [11]: Toxic
- IC50 [12]: 27.92 µg/mL (≈ 94.8 µM)
- Activity [2]: 71.1%
- IC50 [13]: 27.9 µg/mL (≈ 94.8 µM)
- IC50 [3]: 3120 nM
- Activity [14]: Toxic
- survival at 96 h, 20 µM [4]: 52%
- IC50 [5]: 3120 nM
- survival at 96 h, 160 µM [6]: 70%
- Activity [7]: 75.66%
- Activity [8]: 75.1%
- Activity [15]: Toxic
- Activity [16]: Toxic
- survival at 96 h ([9]; read-out: Activity): 70%
- IC50 [17]: 0.23 µg/mL (≈ 0.781 µM)

SMILES: CCCCCCCCCCCC1=C(O)C(=O)C(Cc2ccc(OC)cc2)=C(O)C1=O
- Activity [1]: Non-Toxic
- Activity [2]: 71.1%
- IC50 [3]: 2720 nM
- survival at 96 h, 20 µM [4]: 52%
- IC50 [5]: 3160 nM
- survival at 96 h, 160 µM [6]: 70%
- Activity [7]: 75.66%
- Activity [8]: 80.2%
- survival at 96 h ([9]; read-out: Activity): 70%

SMILES: C#Cc1ccc(CC2=C(O)C(=O)C(CCCCCCCCCCC)=C(O)C2=O)cc1
- Activity [10]: Toxic
- Activity [11]: Toxic
- Activity [2]: 50.3%
- IC50 [3]: 4720 nM
- Activity [14]: Toxic
- IC50 [5]: 4900 nM
- Activity [7]: 51.33%
- Activity [8]: 52.1%
- Activity [15]: Toxic
- Activity [16]: Toxic
- survival at 96 h ([9]; read-out: Survival): > 90%

SMILES: CCCCCCCCCCCC1=C(O)C(=O)C(Cc2cc(OC)c(OC)c(OC)c2)=C(O)C1=O
- Activity [1]: Non-Toxic
- Activity [2]: 80%
- IC50 [3]: 2480 nM
- survival at 96 h, 20 µM [4]: 52%
- IC50 [5]: 2950 nM
- survival at 96 h, 160 µM [6]: 70%
- Activity [7]: 75.66%
- Activity [8]: 80.2%
- survival at 96 h ([9]; read-out: Activity): 70%

SMILES: CCCCCCCCCCCC1=C(O)C(=O)C(Cc2cccc(Oc3ccccc3)c2)=C(O)C1=O
- Activity [10]: Toxic
- Activity [11]: Toxic
- Activity [2]: 80%
- IC50 [3]: 2360 nM
- Activity [14]: Toxic
- survival at 96 h, 20 µM [4]: 52%
- IC50 [5]: 2880 nM
- survival at 96 h, 160 µM [6]: 70%
- Activity [7]: 75.66%
- Activity [8]: 80.2%
- Activity [15]: Toxic
- Activity [16]: Toxic
- survival at 96 h ([9]; read-out: Activity): 70%

SMILES: CCCCCCCCCCCC1=C(O)C(=O)C(Cc2ccc(C)cc2)=C(O)C1=O
- Activity [1]: Non-Toxic
- Activity [2]: 89.4%
- IC50 [3]: 1810 nM
- survival at 96 h, 20 µM [4]: 52%
- IC50 [5]: 1810 nM
- survival at 96 h, 160 µM [6]: 70%
- Activity [7]: 75.66%
- Activity [8]: 90.3%
- survival at 96 h ([9]; read-out: Activity): 70%

SMILES: CCCCCCCCCCCC1=C(O)C(=O)C(Cc2ccc(N(C)C)cc2)=C(O)C1=O
- Activity [1]: Non-Toxic
- Activity [2]: 71.1%
- IC50 [3]: 2910 nM
- survival at 96 h, 20 µM [4]: 52%
- IC50 [5]: 3370 nM
- survival at 96 h, 160 µM [6]: 70%
- Activity [7]: 75.66%
- Activity [8]: 75.1%
- survival at 96 h ([9]; read-out: Activity): 70%

SMILES: CCCCCCCCCCCC1=C(O)C(=O)C(CC)=C(O)C1=O
- Activity [1]: Non-Toxic
- Activity [2]: 80%
- IC50 [3]: 2440 nM
- survival at 96 h, 20 µM [4]: 52%
- IC50 [5]: 2610 nM
- survival at 96 h, 160 µM [6]: 70%
- Activity [7]: 75.66%
- Activity [8]: 80.2%
- survival at 96 h ([9]; read-out: Activity): 70%

SMILES: CCCCCCCCCCCC1=C(O)C(=O)C(Cc2ccccc2O)=C(O)C1=O
- Activity [1]: Non-Toxic
- Activity [2]: 71.1%
- IC50 [3]: 2870 nM
- survival at 96 h, 20 µM [4]: 52%
- IC50 [5]: 3050 nM
- survival at 96 h, 160 µM [6]: 70%
- Activity [7]: 75.66%
- Activity [8]: 75.1%
- survival at 96 h ([9]; read-out: Activity): 70%

SMILES: CCCCCCCCCCCC1=C(O)C(=O)C(Cc2ccccc2Cl)=C(O)C1=O
- Activity [10]: Toxic
- Activity [11]: Toxic
- Activity [2]: 50.3%
- IC50 [3]: 5540 nM
- Activity [14]: Toxic
- IC50 [5]: 4620 nM
- Activity [7]: 51.33%
- Activity [8]: 52.1%
- Activity [15]: Toxic
- Activity [16]: Toxic
- survival at 96 h ([9]; read-out: Survival): > 90%

SMILES: CCCCCCCCCCCC1=C(O)C(=O)C(CCCl)=C(O)C1=O
- Activity [1]: Non-Toxic
- Activity [2]: 50.3%
- IC50 [3]: 4410 nM
- IC50 [5]: 4600 nM
- Activity [7]: 51.33%
- Activity [8]: 52.1%
- survival at 96 h ([9]; read-out: Survival): > 90%

SMILES: CCCCCCCCCCCC1=C(O)C(=O)C(Cc2ccccc2F)=C(O)C1=O
- Activity [1]: Non-Toxic
- Activity [2]: 50.3%
- IC50 [3]: 5440 nM
- IC50 [5]: 4620 nM
- Activity [7]: 51.33%
- Activity [8]: 52.1%
- survival at 96 h ([9]; read-out: Survival): > 90%
